Measured values from paper PMC7233462 (Cell reports, 2019).
pKd: −log10 of the molar value.

Key:
DAD2 = settings: Petunia paralog DAD2; ref Hamiaux et al., 2012; cited from earlier work
[1] = test system: PpKAI2-like E SDIDSM166TDIHDE; assay: Differential scanning fluorimetry; assay type: binding, Physcomitrella patens; settings: loop-swap PpKAI2-like E SDIDSM166TDIHDE
PpKAI2-like D [2] = assay: Differential scanning fluorimetry; assay type: binding, Physcomitrella patens
D14 = settings: Arabidopsis D14; ref Zhao et al., 2013; cited from earlier work
PpKAI2-like C [3] = biological target: T1, PpKAI2-like C (Physcomitrium patens, UniProt A9SKF7); assay: Differential scanning fluorimetry; assay type: binding, Physcomitrella patens
[4] = biological target: PpKAI2-like E S166D S170D; assay: Isothermal titration calorimetry of; assay type: binding, Physcomitrella patens; settings: ITC
Procedure, shortened: (§1)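 GST-fused protein (wild-type or point mutant) was expressed in E. coli BL21-CodonPlus-RIL, HRV3-cleaved on glutathione resin, then size-excluded in 20 mM Tris-HCl, 30 mM NaCl, 1 mM TCEP, pH 7.7. Protein at 1800 μM was titrated into 40 μM racemic GR24 over 20 injections spaced 240 s apart. Data were fitted to a one-site binding model.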

[5] = test system: PpKAI2-like H TDIHDE167SDIDSM; assay: Differential scanning fluorimetry; assay type: binding, Physcomitrella patens; settings: loop-swap PpKAI2-like H TDIHDE167SDIDSM
PpKAI2-like H [6] = biological target: T2, PpKAI2-like H (Physcomitrium patens, UniProt A9SG07); assay: Differential scanning fluorimetry; assay type: binding, Physcomitrella patens; settings: PpKAI2-like H wild-type
PpKAI2-like E S166A = biological target: T3, PpKAI2-like E S166A (Physcomitrium patens, UniProt A9ST85, S166A); assay: Isothermal titration calorimetry of; assay type: binding, Physcomitrella patens
T3 sequence (A9ST85 1-270 S166A): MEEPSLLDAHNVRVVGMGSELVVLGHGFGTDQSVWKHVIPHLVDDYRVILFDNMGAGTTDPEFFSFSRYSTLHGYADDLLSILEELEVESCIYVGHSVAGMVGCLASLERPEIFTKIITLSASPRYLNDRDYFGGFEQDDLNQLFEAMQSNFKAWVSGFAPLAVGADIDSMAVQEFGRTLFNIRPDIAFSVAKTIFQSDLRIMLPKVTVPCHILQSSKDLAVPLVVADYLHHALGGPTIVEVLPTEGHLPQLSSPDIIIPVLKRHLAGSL
Procedure, shortened: as §1

PpKAI2-like E [7] = assay: Differential scanning fluorimetry; assay type: binding, Physcomitrella patens
PpKAI2-like L = assay: Fluorescence-based equilibrium microdialysis, KAR1 binding; parameters: species or system Physcomitrella patens
[8] = test system: Physcomitrella caulonema growth; settings: ref Hoffmann et al., 2014; cited from earlier work
[9] = test system: PpKAI2-like E SDIDSM166TDIHDE; assay: Fluorescence-based equilibrium microdialysis, KAR1 binding; parameters: species or system Physcomitrella patens; settings: loop-swap PpKAI2-like E SDIDSM166TDIHDE
PpKAI2-like H [10] = biological target: T2, PpKAI2-like H; assay: as above; parameters: species or system Physcomitrella patens
[11] = test system: PpKAI2-like H TDIHDE167SDIDSM; assay: as above; parameters: species or system Physcomitrella patens; settings: loop-swap PpKAI2-like H TDIHDE167SDIDSM
PpKAI2-like D [12] = assay: as above; parameters: species or system Physcomitrella patens
PpKAI2-like C [13] = biological target: T1, PpKAI2-like C; assay: as above; parameters: species or system Physcomitrella patens
AtKAI2 = settings: read-out: published affinity, ref Guo et al., 2013; cited from earlier work
PpKAI2-like B = assay: Fluorescence-based equilibrium microdialysis, KAR1 binding; parameters: species or system Physcomitrella patens
PpKAI2-like E [14] = assay: as above; parameters: species or system Physcomitrella patens
PpKAI2-like K = assay: as above; parameters: species or system Physcomitrella patens
PpKAI2-like E [15] = assay: Mass spectrometry of protein for D ring modification; assay type: biochemical, Physcomitrella patens; settings: PpKAI2-like E incubated with ligand
PpKAI2-like D [16] = assay: as above; assay type: biochemical, Physcomitrella patens; settings: PpKAI2-like D incubated with ligand
PpKAI2-like E [17] = assay type: biochemical, Physcomitrella patens; settings: 1 μM PpKAI2-like E, 1 mM substrate, 3 h, room temperature
PpKAI2-like D [18] = assay type: biochemical, Physcomitrella patens; settings: 1 μM PpKAI2-like D, 1 mM substrate, 3 h, room temperature
PpKAI2-like C [19] = biological target: T1, PpKAI2-like C; assay type: biochemical, Physcomitrella patens; settings: 1 μM PpKAI2-like C, 1 mM substrate, 3 h, room temperature
PpKAI2-like C [20] = biological target: T1, PpKAI2-like C; assay: Mass spectrometry of protein for D ring modification; assay type: biochemical, Physcomitrella patens; settings: PpKAI2-like C incubated with ligand

In the case of `CC1=CC(O/C=C2/C(=O)OC3c4ccccc4CC23)OC1=O` (racemic) [(±)-GR24], the turnover rate (DAD2) is listed as 3 (±)-GR24 molecules/hr, the “affinity (DSF)” value [1] is listed as “reduced compared to wild-type” and the “change of protein melting point (DSF)” value (PpKAI2-like D [2]) is listed as “destabilization”. For the same compound, the turnover rate (D14) was 1 (±)-GR24 molecule/3 min, the “change of protein melting point (DSF)” value (PpKAI2-like C [3]) was “destabilization” and the “binding of (±)-GR24” value [4] was “unable to detect binding”. For the same compound, the “affinity (DSF)” value [5] was “weak affinity”, the “binding / interaction (DSF)” value (PpKAI2-like H [6]) was “no binding observed” and the pKd (PpKAI2-like E S166A) was 4.09. For the same compound, the “change of protein melting point (DSF)” value (PpKAI2-like E [7]) was “strongest shift of the protein melting point”.

In the case of `CC1=CC(O/C=C(C)\C=C\C2=C(C)CCCC2(C)C)OC1=O` (racemic) [rac-carlactone], the “change of protein melting point (DSF)” value (PpKAI2-like D [2]) was “unable to detect any interaction”, the “change of protein melting point (DSF)” value (PpKAI2-like C [3]) was “unable to detect any interaction” and the “binding / interaction (DSF)” value (PpKAI2-like H [6]) was “unable to detect any interaction”. The “change of protein melting point (DSF)” value (PpKAI2-like E [7]) was “unable to detect any interaction”.

In the case of `Cc1c2ccocc-2oc1=O` [KAR1], the pKd (PpKAI2-like L) is given as 5.28, the “effect on Physcomitrella caulonema growth” value [8] is given as “not found any effect” and the KAR1 binding [9] is given as “weak binding”. For the same compound, the pKd (PpKAI2-like H [10]) was 5.17, the KAR1 binding [11] was “lost KAR1 binding ability” and the KAR1 binding (PpKAI2-like D [12]) was “unable to detect KAR1 binding”. The KAR1 binding (PpKAI2-like C [13]) was “unable to detect KAR1 binding”, the pKd (AtKAI2) was 5.05 and the KAR1 binding (PpKAI2-like B) was “do not bind”. The KAR1 binding (PpKAI2-like E [14]) was “unable to detect KAR1 binding” and the pKd (PpKAI2-like K) was 5.11.

In the case of (+)-4-deoxyorobanchol, the “change of protein melting point (DSF)” value (PpKAI2-like D [2]) was “unable to detect a change in melting points”, the “change of protein melting point (DSF)” value (PpKAI2-like C [3]) was “unable to detect a change in melting points” and the “change of protein melting point (DSF)” value (PpKAI2-like E [7]) was “unable to detect a change in melting points”.

With (+)-5-deoxystrigol the “D ring modification of active site histidine” value (shortened to “D ring modification”) (PpKAI2-like E [15]) was “unable to detect the modification”, the “D ring modification” value (PpKAI2-like D [16]) was “unable to detect the modification” and the “change of protein melting point (DSF)” value (PpKAI2-like D [2]) was “unable to detect a change in melting points”. For the same compound, the “degradation of intact substrate mass” value (PpKAI2-like E [17]) was “did not observe any effect”, the “change of protein melting point (DSF)” value (PpKAI2-like C [3]) was “unable to detect a change in melting points” and the “degradation of intact substrate mass” value (PpKAI2-like D [18]) was “did not observe any effect”. The “degradation of intact substrate mass” value (PpKAI2-like C [19]) was “did not observe any effect”, the “D ring modification” value (PpKAI2-like C [20]) was “unable to detect the modification” and the “change of protein melting point (DSF)” value (PpKAI2-like E [7]) was “unable to detect a change in melting points”.

For (−)-4-deoxyorobanchol, the “change of protein melting point (DSF)” value (PpKAI2-like D [2]) was “unable to detect a change in melting points”, the “change of protein melting point (DSF)” value (PpKAI2-like C [3]) was “unable to detect a change in melting points” and the “change of protein melting point (DSF)” value (PpKAI2-like E [7]) was “unable to detect a change in melting points”.

In the case of (−)-5-deoxystrigol, the “D ring modification” value (PpKAI2-like E [15]) was 96 Da mass of the D ring to be attached to the active site histidines, the “D ring modification” value (PpKAI2-like D [16]) was 96 Da mass of the D ring to be attached to the active site histidines and the “affinity (DSF)” value [1] was “reduced compared to wild-type”. The “change of protein melting point (DSF)” value (PpKAI2-like D [2]) was “absolute preference”, the “degradation of intact substrate mass” value (PpKAI2-like E [17]) was “loss of intact (−)-5-deoxystrigol mass” and the “change of protein melting point (DSF)” value (PpKAI2-like C [3]) was “absolute preference”. For the same compound, the “degradation of intact substrate mass” value (PpKAI2-like D [18]) was “loss of intact (−)-5-deoxystrigol mass”, the “affinity (DSF)” value [5] was “weak affinity” and the “binding / interaction (DSF)” value (PpKAI2-like H [6]) was “no binding observed”. For the same compound, the “degradation of intact substrate mass” value (PpKAI2-like C [19]) was “loss of intact (−)-5-deoxystrigol mass”, the “D ring modification” value (PpKAI2-like C [20]) was 96 Da mass of the D ring to be attached to the active site histidines and the “change of protein melting point (DSF)” value (PpKAI2-like E [7]) was “absolute preference”.
